Test results published in PMC3180640 (Frontiers in Pharmacology, 2011).

Key:
[1] = target: T1, human wt-CFTR (Homo sapiens, UniProt P13569); assay type: cell-based
[2] = tested on: rat colonic mucosa; experiment: Short-circuit current assay on rat colonic mucosa; conditions: rat distal colonic mucosa
[3] = target: T1, human wt-CFTR; experiment: Fluorescence assay of CFTR channel function; assay type: cell-based; conditions: FRT cells expressing wild-type CFTR, in the presence of 0.1 μmol/L forskolin
[4] = tested on: mouse tracheal submucosal glands; experiment: Measurement of individual submucosal gland fluid secretion in mouse trachea; conditions: 10 μmol/L osthole in serosal bathing solution
In short: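 Cranial segment of freshly excised mouse trachea mounted on a sponge, soaked in Krebs–Henseleit solution, mucosal side up in a humidified 5% CO2/95% air chamber at 37°C. Mucosa cleared with saline, nitrogen-dried, then covered with saline-saturated oil. Some tissues pre-incubated 30 min with 20 μmol/L CFTRinh-172. Gland droplets imaged by reflected-light microscopy after stimulation; secretion rate computed from droplet diameter assuming hemispherical shape.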

[5] = tested on: ΔF508-CFTR; experiment: Potentiation of ΔF508-CFTR; assay type: cell-based; conditions: ΔF508-CFTR versus wt-CFTR
[6] = target: ΔF508-CFTR; conditions: read-out: affinity in potentiating ΔF508-CFTR; ref Xu et al., 2008; cited from earlier work

T1 sequence (P13569 whole entry): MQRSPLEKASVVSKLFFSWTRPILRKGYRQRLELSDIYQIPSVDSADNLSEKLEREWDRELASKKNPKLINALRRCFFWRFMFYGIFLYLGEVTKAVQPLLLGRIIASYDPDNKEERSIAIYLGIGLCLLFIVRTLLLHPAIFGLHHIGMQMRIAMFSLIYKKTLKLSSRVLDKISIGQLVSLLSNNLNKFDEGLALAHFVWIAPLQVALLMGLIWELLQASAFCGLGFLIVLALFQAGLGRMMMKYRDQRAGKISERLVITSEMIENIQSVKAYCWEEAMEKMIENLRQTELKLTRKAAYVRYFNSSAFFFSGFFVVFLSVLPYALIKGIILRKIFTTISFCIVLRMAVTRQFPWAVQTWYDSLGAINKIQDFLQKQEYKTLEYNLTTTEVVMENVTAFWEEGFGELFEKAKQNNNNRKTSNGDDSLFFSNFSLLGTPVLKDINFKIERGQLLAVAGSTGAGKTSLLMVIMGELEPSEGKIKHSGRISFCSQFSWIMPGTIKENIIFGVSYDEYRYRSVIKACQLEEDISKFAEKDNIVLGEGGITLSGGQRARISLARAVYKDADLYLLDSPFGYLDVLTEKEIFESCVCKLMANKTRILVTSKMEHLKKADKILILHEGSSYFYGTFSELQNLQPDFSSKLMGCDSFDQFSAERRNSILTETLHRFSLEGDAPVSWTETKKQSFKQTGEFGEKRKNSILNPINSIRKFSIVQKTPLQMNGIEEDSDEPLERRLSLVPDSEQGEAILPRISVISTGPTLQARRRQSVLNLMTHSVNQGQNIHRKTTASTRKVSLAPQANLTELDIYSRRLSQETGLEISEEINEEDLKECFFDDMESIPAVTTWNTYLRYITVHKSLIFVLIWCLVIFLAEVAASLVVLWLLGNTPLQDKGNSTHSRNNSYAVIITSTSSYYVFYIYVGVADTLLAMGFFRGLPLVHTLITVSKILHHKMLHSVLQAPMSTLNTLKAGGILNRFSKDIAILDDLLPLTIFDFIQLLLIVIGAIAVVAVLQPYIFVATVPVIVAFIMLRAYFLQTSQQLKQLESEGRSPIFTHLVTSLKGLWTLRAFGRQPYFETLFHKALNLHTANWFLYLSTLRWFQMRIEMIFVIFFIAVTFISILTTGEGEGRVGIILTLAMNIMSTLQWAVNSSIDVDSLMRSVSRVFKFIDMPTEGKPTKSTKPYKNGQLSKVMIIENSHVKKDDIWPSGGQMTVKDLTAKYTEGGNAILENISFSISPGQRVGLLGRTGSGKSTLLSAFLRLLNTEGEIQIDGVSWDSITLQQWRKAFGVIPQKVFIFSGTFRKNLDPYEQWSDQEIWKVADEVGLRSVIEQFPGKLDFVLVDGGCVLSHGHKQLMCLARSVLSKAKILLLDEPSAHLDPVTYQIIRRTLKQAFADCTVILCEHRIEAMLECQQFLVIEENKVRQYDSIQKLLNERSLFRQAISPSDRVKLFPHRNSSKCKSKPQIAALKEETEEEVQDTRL

Compound: O=C(O)c1ccc(/C=C2\SC(=S)N(c3cccc(C(F)(F)F)c3)C2=O)cc1 [CFTRinh-172, reference compound]
- block of coumarin-stimulated Cl− current ([1]; CFTRinh-172 at 20 μmol/L): completely blocked the activations
- effect on osthole-stimulated chloride secretion [2]: completely abolished the osthole-stimulated chloride secretion

Compound: CC(C)=CCOc1c2occc2cc2ccc(=O)oc12 [imperatorin]
- stimulation of wt-CFTR-mediated I− influx [3]: stimulated wt-CFTR-mediated I^− influx in a concentration-dependent way

Compound: O=c1ccc2ccc3occc3c2o1 [isopsoralen]
- stimulation of wt-CFTR-mediated I− influx [3]: stimulated wt-CFTR-mediated I^− influx in a concentration-dependent way

Compound: COc1ccc2ccc(=O)oc2c1CC=C(C)C [osthole]
- stimulation of wt-CFTR-mediated I− influx [3]: stimulated wt-CFTR-mediated I^− influx in a concentration-dependent way
- Kd [1]: < 0.05 µM
- increase of fluid secretion rate compared to the saline control [4]: 3.34 fold
- affinity in potentiating ΔF508-CFTR lower than in activating wt-CFTR [5]: > 200 fold
- Kd [6]: ~10 µM

Compound: COc1cc2ccc(=O)oc2cc1OC [scoparone]
- stimulation of wt-CFTR-mediated I− influx [3]: stimulated wt-CFTR-mediated I^− influx in a concentration-dependent way
